Measurements gathered from unrelated publications.
Lines come from different studies, so protocols differ.
Target: Protein kinase C theta type (PRKCQ, Homo sapiens, UniProt Q04759)

O=C(NCC1CCOCC1)c1n[nH]cc1NC(=O)c1c(F)cccc1F gave a remaining binding of 100% (binding, competition with immobilised ligand; 1 µM).
For CN(C)c1nccc(-c2cnn3ncccc23)n1, the remaining binding was 88% (binding; 1 µM).
Nc1c(C(=O)NCc2ccc(C(=O)NCCCC3CCCCC3)cc2)cnn1-c1ccccc1 has a remaining binding of 100% (cell-free assay, competition with immobilised ligand; 0.1 µM).
COc1cnc(Nc2cccc(S(N)(=O)=O)c2)nc1N1CCN(c2ccccc2)CC1 has a remaining binding of 94% (binding, competition with immobilised ligand; 1 µM).
O=C(NC[C@@H]1[C@H]2CN(C(=O)OCc3cc(C(F)(F)F)cc(C(F)(F)F)c3)C[C@@H]12)c1ccc2[nH]nnc2c1 gave a remaining binding of 100% (cell-free assay, competition with immobilised ligand; 1 µM).
Nc1ncc2c(n1)-c1c([nH]c3ccc(C#CC4CC4)cc13)CCCC2 has a remaining binding of 98% (binding, competition with immobilised ligand; 1 µM).
COc1ncc2cc3ccccc3nc2c1C#N gave a remaining binding of 94% (cell-free assay, competition with immobilised ligand; 5 µM).
N[C@@H]1CCN(c2nccc(-c3cnn4ncccc34)n2)C1 has a remaining binding of 100% (binding; 1 µM).
CS(=O)(=O)N1CCCC(NC(=O)[C@H](CCC2CCCCC2)NC(=O)c2ccc(CNc3ncnc4c3nnn4-c3ccccc3)cc2)C1 (stereo partly shown) gave a remaining binding of 90% (cell-free assay, competition with immobilised ligand; 0.1 µM).
For Cc1cnn2ncc(-c3ccnc(N(C)C)n3)c2c1, the remaining binding was 99% (binding; 1 µM).
For Cc1cnc(Nc2ccc(C(=O)N3CCC(N4CCCC4)CC3)cc2)nc1-c1cc2ccccc2s1, the remaining binding was 27% (binding, competition with immobilised ligand; 1 µM).
The remaining binding of O=C(Nc1ccc(Oc2ccc(F)cc2)cc1)N1CCc2ncccc2[C@H]1c1ccc(F)cc1 is reported as 95% (cell-free assay, competition with immobilised ligand; 1 µM).
For COc1ccnn2ncc(-c3ccnc(N(C)C)n3)c12, the remaining binding was 81% (binding; 1 µM).
Cc1c(NC(=O)c2cc(C(N)=O)nc3cc(F)ccc23)c(C(F)(F)F)nn1Cc1ccc(C#N)cc1 has a remaining binding of 80% (cell-free assay, competition with immobilised ligand; 1 µM).
With CN(c1nccc(-c2cnn3ncccc23)n1)C1CC1 the remaining binding was 100% (binding; 1 µM).
The remaining binding of FC(F)(F)Oc1cccc(-c2cnc3ccc(-c4ccncc4)nn23)c1 is reported as 85% (cell-free assay, competition with immobilised ligand; 5 µM).
For c1cncc(-c2cccc(Nc3nccc(NC4CCCCC4)n3)c2)c1, the remaining binding was 8.3% (binding, competition with immobilised ligand; 10 µM).
With O=C(NCCCN1CCOCC1)c1ccc(Nc2ncc(Cl)c(-c3ccc(Cl)s3)n2)cc1 the remaining binding was 100% (binding, competition with immobilised ligand; 1 µM).
For C[C@@H]1CCN(c2nccc(-c3cnn4ncccc34)n2)C1, the remaining binding was 67% (binding; 1 µM).
For COc1cnc(Nc2cccc(S(N)(=O)=O)c2)nc1N1CCN(c2ccccc2)C(=O)C1, the remaining binding was 100% (binding, competition with immobilised ligand; 1 µM).
CN(c1ccnc(CNc2nc(Nc3ccc4c(c3)CC(=O)N4)ncc2C(F)(F)F)n1)S(C)(=O)=O gave a remaining binding of 55% (cell-free assay, competition with immobilised ligand; 1 µM).
For O=C(c1ccc(Nc2ncc(Cl)c(-c3ccc(Cl)s3)n2)cc1)N1CCC(N2CCCC2)CC1, the remaining binding was 60% (binding, competition with immobilised ligand; 1 µM).
